Source: ChEMBL document CHEMBL5661972, “In vitro biological activity of a novel small-molecule inhibitor of polo-like kinase 1” (Mol Cancer Ther, 2007)
The source made the active and inactive calls. The calls are words filed in the database; no cut-off is given here.

Key:
NHDF [1] = test: Induction of cell cycle arrest in human HDF cells assessed as accumulation of cells at >4N phase at 1 micromol/L incubated for 48 hrs by propidium iodide staining based flow cytometry analysis (reference value: 3.0 %); format: toxicity; details: 1 µM, dose 1 µmol/L
Outline: (§1)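 Cells seeded in six-well plates at densities that keep them in log growth (HDF 120,000, 60,000 or 30,000; H460 100,000, 50,000 or 25,000 per well for 24, 48 or 72 h). Treated with 1 or 3 μmol/L. Floating and adherent cells collected, ethanol-fixed, permeabilized with Triton X-100 and stained with propidium iodide. DNA content read by flow cytometry as % singlet cells.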

NCI-H460 [2] = test: Induction of cell cycle arrest in human NCI-H460 cells assessed as accumulation of cells at G1 phase at 3 micromol/L incubated for 48 hrs by propidium iodide staining based flow cytometry analysis (reference value: 50.9 %); format: functional; details: dose 3 µmol/L, at 3 µM
NCI-H460 [3] = test: Induction of cell cycle arrest in human NCI-H460 cells assessed as accumulation of cells at Sub-2N phase at 1 micromol/L incubated for 72 hrs by propidium iodide staining based flow cytometry analysis (reference value: 2.1 %); format: functional; details: dose 1 µmol/L, at 1 µM
NCI-H460 [4] = test: Induction of cell cycle arrest in human NCI-H460 cells assessed as accumulation of cells at G2-M phase at 1 micromol/L incubated for 72 hrs by propidium iodide staining based flow cytometry analysis (reference value: 18.2 %); format: functional; details: dose 1 µmol/L
NCI-H460 [5] = test: Induction of cell cycle arrest in human NCI-H460 cells assessed as accumulation of cells at >4N phase at 1 micromol/L incubated for 48 hrs by propidium iodide staining based flow cytometry analysis (reference value: 0.9 %); format: functional; details: dose 1 µmol/L, at 1 µM; outline: as §1
NHDF [6] = test: Induction of cell cycle arrest in human HDF cells assessed as accumulation of cells at G2-M phase at 3 micromol/L incubated for 24 hrs by propidium iodide staining based flow cytometry analysis (reference value: 22.6 %); format: toxicity; details: 3 µM, dose 3 µmol/L; outline: as §1
[7] = molecular target: Platelet-derived growth factor receptor beta (Homo sapiens, UniProt P09619); test: Inhibition of PDGFR1beta (unknown origin)
NCI-H460 [8] = test: Induction of cell cycle arrest in human NCI-H460 cells assessed as accumulation of cells at S phase at 1 micromol/L incubated for 24 hrs by propidium iodide staining based flow cytometry analysis (reference value: 23.2 %); format: functional; details: dose 1 µmol/L, at 1 µM
NCI-H460 [9] = test: Induction of cell cycle arrest in human NCI-H460 cells assessed as accumulation of cells at Sub-2N phase at 3 micromol/L incubated for 24 hrs by propidium iodide staining based flow cytometry analysis (reference value: 4.0 %); format: functional; details: dose 3 µmol/L, at 3 µM
NHDF [10] = test: Induction of cell cycle arrest in human HDF cells assessed as accumulation of cells at S phase at 1 micromol/L incubated for 72 hrs by propidium iodide staining based flow cytometry analysis (reference value: 3.6 %); format: toxicity; details: 1 µM, dose 1 µmol/L; outline: as §1
[11] = Inhibition of EGFR (unknown origin); parameters: species or system Homo sapiens
NHDF [12] = test: Induction of cell cycle arrest in human HDF cells assessed as accumulation of cells at >4N phase at 3 micromol/L incubated for 72 hrs by propidium iodide staining based flow cytometry analysis (reference value: 1.4 %); format: toxicity; details: 3 µM, dose 3 µmol/L; outline: as §1
NHDF [13] = test: Induction of cell cycle arrest in human HDF cells assessed as accumulation of cells at G1 phase at 3 micromol/L incubated for 24 hrs by propidium iodide staining based flow cytometry analysis (reference value: 57.0 %); format: toxicity; details: 3 µM, dose 3 µmol/L; outline: as §1
[14] = Inhibition of CDK2/cyclin A (unknown origin); parameters: species or system Homo sapiens
NCI-H460 [15] = test: Induction of cell cycle arrest in human NCI-H460 cells assessed as accumulation of cells at G1 phase at 3 micromol/L incubated for 24 hrs by propidium iodide staining based flow cytometry analysis (reference value: 45.5 %); format: functional; details: dose 3 µmol/L, at 3 µM; outline: as §1
NCI-H460 [16] = test: Induction of cell cycle arrest in human NCI-H460 cells assessed as accumulation of cells at Sub-2N phase at 1 micromol/L incubated for 48 hrs by propidium iodide staining based flow cytometry analysis (reference value: 2.5 %); format: functional; details: dose 1 µmol/L, at 1 µM
[17] = molecular target: Serine/threonine-protein kinase PLK3 (Homo sapiens, UniProt Q9H4B4); test: Inhibition of human PLK3 expressed in baculovirus infected in Trichoplusia ni cells using Biotin-Ahx-SFNDTLDFD as substrate in presence of ATP by TopCount scintillation proximity assay; parameters: species or system Trichoplusia ni cell
Outline: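 Full-length PLK3 (5 nmol/L) from baculovirus-infected Trichoplusia ni cells in 25 mmol/L HEPES pH 7.2, 15 mmol/L MgCl2, 1 μmol/L ATP with [γ-33P]ATP, 1 μmol/L biotinylated peptide, BSA, DTT. Incubated 1–1.5 h at 22°C in the linear range. Stopped with EDTA plus streptavidin SPA beads, then counted or imaged. Signal above EDTA background taken as percent inhibition versus DMSO wells.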

NCI-H460 [18] = test: Induction of cell cycle arrest in human NCI-H460 cells assessed as accumulation of cells at G1 phase at 1 micromol/L incubated for 48 hrs by propidium iodide staining based flow cytometry analysis (reference value: 50.9 %); format: functional; details: dose 1 µmol/L, at 1 µM; outline: as §1
NHDF [19] = test: Induction of cell cycle arrest in human HDF cells assessed as accumulation of cells at G1 phase at 3 micromol/L incubated for 48 hrs by propidium iodide staining based flow cytometry analysis (reference value: 72.8 %); format: toxicity; details: 3 µM, dose 3 µmol/L; outline: as §1
NHDF [20] = test: Induction of cell cycle arrest in human HDF cells assessed as accumulation of cells at S phase at 3 micromol/L incubated for 24 hrs by propidium iodide staining based flow cytometry analysis (reference value: 13.2 %); format: toxicity; details: 3 µM, dose 3 µmol/L; outline: as §1
[21] = Selectivity ratio of IC50 for cytotoxicity against human HDF cells to IC50 for antiproliferative activity against human NCI-N87 cells; format: toxicity, cell-based; details: HDF cells versus NCI-N87 cells, read-out: Ratio IC50
NCI-H460 [22] = test: Induction of cell cycle arrest in human NCI-H460 cells assessed as accumulation of cells at Sub-2N phase at 1 micromol/L incubated for 24 hrs by propidium iodide staining based flow cytometry analysis (reference value: 4.0 %); format: functional; details: dose 1 µmol/L, at 1 µM
NCI-H460 [23] = test: Induction of cell cycle arrest in human NCI-H460 cells assessed as accumulation of cells at >4N phase at 3 micromol/L incubated for 72 hrs by propidium iodide staining based flow cytometry analysis (reference value: 0.9 %); format: functional; details: dose 3 µmol/L, at 3 µM; outline: as §1
NHDF [24] = test: Induction of cell cycle arrest in human HDF cells assessed as accumulation of cells at Sub-2N phase at 3 micromol/L incubated for 72 hrs by propidium iodide staining based flow cytometry analysis (reference value: 0.7 %); format: toxicity; details: 3 µM, dose 3 µmol/L; outline: as §1
NCI-H460 [25] = test: Antiproliferative activity against human NCI-H460 cells assessed as outgrowth of cells at 0.37 micromol/L incubated for 72 hrs; format: functional, cell-based; details: dose 0.37 µmol/L
Outline: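 HDF seeded at 1,300 and H460 at 600 per well in 96-well plates. After 24 h, exposed to vehicle (0.3% DMSO) or compound at 0.37–30 μmol/L for 72 h. Wells were then washed with PBS and refed with drug-free medium containing gentamicin. Regrowth was followed by methylene blue staining at set time points over 13 days in total.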

HeLa = test: Inhibition of p53-PLK1 in human HeLa cells assessed as inhibition of p53 phosphorylation at Ser15 residue by Western blotting analysis; format: cell-based; details: dose 0.0015-30 µM
Outline: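 HeLa cells with tet-inducible p53-PLK1 fusion induced overnight with 125 ng/mL doxycycline, then treated 6 h with 3-fold dilutions (30–0.00152 μmol/L). Lysates resolved on 4–12% Bis-Tris gels, transferred to nitrocellulose, probed for phospho-Ser15 p53 or total p53.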

Chain of Platelet-derived growth factor receptor beta (P09619 whole entry): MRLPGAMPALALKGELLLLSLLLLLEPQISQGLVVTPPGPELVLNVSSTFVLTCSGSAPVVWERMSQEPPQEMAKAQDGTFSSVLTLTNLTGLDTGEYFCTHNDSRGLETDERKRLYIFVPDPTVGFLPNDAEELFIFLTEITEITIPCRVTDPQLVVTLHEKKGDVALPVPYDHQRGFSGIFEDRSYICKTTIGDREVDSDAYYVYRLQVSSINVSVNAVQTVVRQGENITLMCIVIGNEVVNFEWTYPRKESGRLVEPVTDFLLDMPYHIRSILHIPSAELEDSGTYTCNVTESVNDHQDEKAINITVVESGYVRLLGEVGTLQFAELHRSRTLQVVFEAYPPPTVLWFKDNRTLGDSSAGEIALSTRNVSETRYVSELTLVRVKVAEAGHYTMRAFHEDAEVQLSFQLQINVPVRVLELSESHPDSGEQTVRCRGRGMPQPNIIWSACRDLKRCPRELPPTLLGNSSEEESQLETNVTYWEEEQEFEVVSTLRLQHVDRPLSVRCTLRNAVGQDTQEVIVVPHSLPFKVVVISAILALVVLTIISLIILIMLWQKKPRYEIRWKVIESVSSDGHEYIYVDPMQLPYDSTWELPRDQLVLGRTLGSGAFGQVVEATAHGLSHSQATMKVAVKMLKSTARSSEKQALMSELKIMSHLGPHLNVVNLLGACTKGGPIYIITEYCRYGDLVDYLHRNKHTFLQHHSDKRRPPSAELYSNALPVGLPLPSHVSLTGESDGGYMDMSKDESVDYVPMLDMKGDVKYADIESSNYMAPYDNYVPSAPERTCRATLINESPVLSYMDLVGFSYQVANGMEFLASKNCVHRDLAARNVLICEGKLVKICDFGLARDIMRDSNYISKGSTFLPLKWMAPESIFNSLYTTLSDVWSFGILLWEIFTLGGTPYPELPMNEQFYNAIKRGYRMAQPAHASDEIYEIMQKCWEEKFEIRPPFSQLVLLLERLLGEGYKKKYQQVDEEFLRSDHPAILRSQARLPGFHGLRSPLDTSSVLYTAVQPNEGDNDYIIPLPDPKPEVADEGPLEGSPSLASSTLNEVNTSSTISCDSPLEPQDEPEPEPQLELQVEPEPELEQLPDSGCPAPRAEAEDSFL
Chain of Serine/threonine-protein kinase PLK3 (Q9H4B4 whole entry): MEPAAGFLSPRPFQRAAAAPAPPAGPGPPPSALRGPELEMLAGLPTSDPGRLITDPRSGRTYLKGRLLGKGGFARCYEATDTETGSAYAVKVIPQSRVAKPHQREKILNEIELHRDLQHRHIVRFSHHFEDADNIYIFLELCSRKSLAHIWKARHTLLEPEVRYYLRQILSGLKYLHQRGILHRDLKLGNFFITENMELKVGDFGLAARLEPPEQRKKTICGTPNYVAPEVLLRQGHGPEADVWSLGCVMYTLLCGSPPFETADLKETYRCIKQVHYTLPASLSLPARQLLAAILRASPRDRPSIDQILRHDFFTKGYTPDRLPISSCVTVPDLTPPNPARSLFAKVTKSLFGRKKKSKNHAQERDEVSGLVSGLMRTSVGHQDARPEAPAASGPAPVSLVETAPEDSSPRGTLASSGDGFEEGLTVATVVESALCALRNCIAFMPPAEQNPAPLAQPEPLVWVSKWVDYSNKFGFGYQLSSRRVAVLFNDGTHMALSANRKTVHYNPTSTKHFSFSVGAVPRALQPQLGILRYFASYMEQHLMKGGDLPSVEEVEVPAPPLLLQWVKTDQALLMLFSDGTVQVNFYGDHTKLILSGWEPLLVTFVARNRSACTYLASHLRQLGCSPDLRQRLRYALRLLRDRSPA

- IC50 [7]: 160 nM
- IC50 [11]: > 10000 nM
- IC50 [14]: 7600 nM
- IC50 [17]: 9.1 nM
Compound: COc1cc2ncn(-c3cc(OCc4ccccc4C(F)(F)F)c(C(N)=O)s3)c2cc1OC [GW843682X]
- Activity (NHDF [1]): 6.4%
- Activity (NCI-H460 [2]): 7.5%
- Activity (NCI-H460 [3]): 16%
- Activity (NCI-H460 [4]): 10.6%
- Activity (NCI-H460 [5]): 29%
- Activity (NHDF [6]): 65.6%
- Activity (NCI-H460 [8]): 18.2%
- Activity (NCI-H460 [9]): 24.1%
- Activity (NHDF [10]): 6.7%
- Activity (NHDF [12]): 19.1%
- Activity (NHDF [13]): 21.1%
- Activity (NCI-H460 [15]): 7.8%
- Activity (NCI-H460 [16]): 14.4%
- Activity (NCI-H460 [18]): 8.9%
- Activity (NHDF [19]): 11.3%
- Activity (NHDF [20]): 4.2%
- selectivity ratio [21]: > 10
- Activity (NCI-H460 [22]): 11.6%
- Activity (NCI-H460 [23]): 51%
- Activity (NHDF [24]): 9.1%
- Activity (NCI-H460 [25]): Active
- inhibition (HeLa): Dose-Dependent Effect
